Assay outcomes as filed in PubChem.
SKKanGAS inh = blocks kanamycin growth of S. pyogenes SKKanGAS strain; inhibition, % at 7.5 µM; 300,000 tested, 1.3% active; BacTiter-Glo, 6 h; AID 1662;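 active = mean replicate score, as percent of positive control median, at least 50; inconclusive = mean below 50 but one replicate at or above 50; inactive = mean and every replicate below 50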;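 also: strain carries kanamycin resistance gene driven by streptokinase promoter and grows in 40 µg/ml kanamycin; loss of luminescence reflects streptokinase promoter inhibition or plain growth inhibition; 0% = median of DMSO wells and 100% = positive control at its reference dose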
CSC inhib = blocks cancer stem cells; inhibition, % at 7.5 µM; cancer stem cell-like cells viability, luminescence; 300,000 tested, 1.1% active; in the data active = inhibition above about 75%; inconclusive = no clear call, values can overlap the other calls; tested in HMLE shEcad cells
Mdm2 MdmX PPI = disrupts the human Mdm2-MdmX interaction. 330,000 tested, 3% active. AID 485346. O15151+Q00987. SaOS-2 split-luciferase Mdm2/MdmX complementation, luminescence. inhibition, % at 8 µM;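 active = inhibition of at least 50% at 8 µM in the primary screen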
Target sequence (O15151 whole entry, looked up): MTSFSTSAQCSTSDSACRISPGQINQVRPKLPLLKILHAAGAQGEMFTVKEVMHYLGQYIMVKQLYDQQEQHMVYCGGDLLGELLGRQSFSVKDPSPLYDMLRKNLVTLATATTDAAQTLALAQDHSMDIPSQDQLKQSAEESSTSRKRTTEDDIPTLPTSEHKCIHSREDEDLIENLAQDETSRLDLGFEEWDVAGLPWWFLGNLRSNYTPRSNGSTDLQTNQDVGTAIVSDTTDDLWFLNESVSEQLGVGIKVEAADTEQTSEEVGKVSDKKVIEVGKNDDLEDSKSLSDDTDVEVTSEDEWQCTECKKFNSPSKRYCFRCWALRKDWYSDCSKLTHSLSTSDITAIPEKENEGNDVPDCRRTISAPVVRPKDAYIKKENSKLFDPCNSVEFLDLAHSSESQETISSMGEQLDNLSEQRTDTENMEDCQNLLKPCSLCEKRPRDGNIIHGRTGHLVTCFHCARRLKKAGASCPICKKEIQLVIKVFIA
Target sequence (Q00987 whole entry, looked up): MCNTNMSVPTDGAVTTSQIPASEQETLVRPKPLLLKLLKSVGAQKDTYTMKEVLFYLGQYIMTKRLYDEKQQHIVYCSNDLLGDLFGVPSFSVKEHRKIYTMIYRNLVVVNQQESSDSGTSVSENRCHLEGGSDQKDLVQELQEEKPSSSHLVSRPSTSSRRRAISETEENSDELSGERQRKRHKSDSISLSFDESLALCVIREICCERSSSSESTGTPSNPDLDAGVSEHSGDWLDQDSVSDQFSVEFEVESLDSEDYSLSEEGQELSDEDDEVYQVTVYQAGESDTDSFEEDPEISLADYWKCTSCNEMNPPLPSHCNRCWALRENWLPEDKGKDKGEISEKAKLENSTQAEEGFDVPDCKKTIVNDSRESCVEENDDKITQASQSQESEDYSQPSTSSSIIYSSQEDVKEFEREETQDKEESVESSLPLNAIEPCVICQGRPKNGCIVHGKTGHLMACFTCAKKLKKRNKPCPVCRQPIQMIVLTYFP
Beta cell apopt = beta cell apoptosis inhibition; INS-1E cytokine-induced death, ATP luminescence, 48 h; percent of positive-control rescue, neutral wells zero; protection from apoptosis, % (test concentration not listed); 300,000 tested, 0.8% active;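 active = Every replicate reaches about 75%, or at least half do and their mean reaches it too, limit read from the data; inconclusive = At least half of replicates reach the limit but their mean does not; inactive = Under half of replicates reach the limit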;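 also: 0% = cytokine-treated negative control wells and 100% = positive control rescue; higher means more ATP so stronger rescue from cytokine killing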
T cruzi repl = blocks replication of Trypanosoma cruzi; T. cruzi beta-gal in NIH3T3, luminescence, 90 h; inhibition, % (test concentration not listed); 300,000 tested, 1.4% active;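 active = mean inhibition across valid replicates above about 55%, limit read from the data; inconclusive = mean below that limit but half or more replicates reach it; inactive = mean below it, under half of replicates reach it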;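 also: signal also drops with host cell toxicity which is not excluded here; 0% = plate median of DMSO wells and 100% = zero luminescence signal; higher percent means less beta-gal luminescence so fewer parasites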
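assay system = mouse NIH/3T3 fibroblasts infected with β-gal-expressing T. cruzi Tulahuen C4 | input = 5,000 NIH/3T3 host cells per well | buffer or medium = DMEM plus 2% FBS | timing = 3 h host attachment, then at least 90 h co-culture | measured by = GalScreen luminescence, 60 min | evaluation = luminescence reflecting intracellular parasite burden, expressed as percent inhibition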
Calb FLC = C. albicans growth modulation with fluconazole | C. albicans CaCi-2 (fluconazole-resistant clinical isolate) + fluconazole, Alamar Blue growth, 48 h | growth inhibition, % (no concentration beside the values) | 300,000 tested, 0.57% active;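 active = growth inhibition above about 58% in most replicates, limit read from the data, passing the limit was not always enough; inconclusive = exactly half the replicates above a set limit; inactive = most replicates below a set limit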;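 also: all wells also contain fluconazole at 8 µg/ml as a sub-toxic cotreatment; 0% = median of DMSO wells and 100% = median of geldanamycin control wells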
Mdm2 MdmX conf = confirmation of human Mdm2/MdmX interaction inhibitors; shares compounds with Mdm2 MdmX PPI; Mdm2-MdmX binding, luminescent assay; inhibition, % at 8 µM; 10,000 tested, 55% active; in the data active = inhibition above about 40%
Full FLuc ctr = counter-screen for Mdm2/MdmX inhibitors: full-length luciferase; shares compounds with Mdm2 MdmX PPI; SaOS-2 full-length luciferase counterscreen, luminescence; inhibition, % at 8 µM; 6,200 tested, 77% active;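 active = mean inhibition at 8 µM reaching about 37%, which flags the compound as non-specific, limit read from the data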;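 also: p53-null SaOS-2 cells with luciferase driven by a doxycycline-inducible promoter; compound on cells about two nights before reading with doxycycline added after day one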
* marks the source's active call; other numbers are inactive results. Sampled rows, rich in hits. Any-hit rate of the full collection: about 5.7%.

`CCn1cc(CNC(=O)CCc2nnc(CCC3CCCCC3)o2)cn1` gave SKKanGAS inh -15, CSC inhib -22, Mdm2 MdmX PPI -14, Beta cell apopt -4, T cruzi repl -14 and Calb FLC 3.
For CC(C)c1cccc(-c2ccc3c(c2)S(=O)(=O)c2cccc(C(=O)NCc4ccccc4Cl)c2C3=O)c1 the results were CSC inhib 31, Mdm2 MdmX PPI 89*, Beta cell apopt -4 and Mdm2 MdmX conf 16.
CN(C(=O)c1ccc(NC(=O)C2CCCN(C(=O)OC(C)(C)C)C2)cc1)C1CCCCC1 (stereo not drawn) was read as CSC inhib 17, Mdm2 MdmX PPI -1 and Beta cell apopt 1.
`O=C(NC(NC(=S)Nc1cccc(Cl)c1)C(Cl)(Cl)Cl)OCc1ccccc1` (stereo not drawn) gave SKKanGAS inh 122*, CSC inhib 116*, Mdm2 MdmX PPI 92*, Beta cell apopt 19, T cruzi repl 7, Calb FLC -18, Mdm2 MdmX conf 55* and Full FLuc ctr 53*.
`O=C(O)CCc1nn2c3ccccc3nc2n(Cc2ccccc2)c1=O` gave SKKanGAS inh -2, CSC inhib -13, Mdm2 MdmX PPI 29, Beta cell apopt 0, T cruzi repl -6 and Calb FLC 21.
`CN1C(=O)c2cccc3c(S(=O)(=O)Nc4ccccn4)ccc1c23` gave SKKanGAS inh 0, CSC inhib 3, Mdm2 MdmX PPI 56*, Beta cell apopt -6, T cruzi repl -4, Calb FLC -6, Mdm2 MdmX conf 41* and Full FLuc ctr 79*.
Screening FC(F)(F)c1cccc(NC(=S)N(CCCN2CCCC2)Cc2cccn2Cc2ccc(Cl)cc2)c1 returned SKKanGAS inh -5, CSC inhib 130*, Mdm2 MdmX PPI 96*, Beta cell apopt 27, T cruzi repl 71*, Calb FLC -3, Mdm2 MdmX conf 54* and Full FLuc ctr 30.
For NNc1nc2sc3c(c2c(=O)n1C1CCCCC1)CCN(Cc1ccccc1)C3 the results were SKKanGAS inh 10, CSC inhib 48, Mdm2 MdmX PPI 55*, Beta cell apopt -7, T cruzi repl 17, Calb FLC -4 and Mdm2 MdmX conf 8.
CCCN(CC(=O)Nc1ccc(F)c(F)c1F)C(=O)Cc1ccc(S(=O)(=O)N2CCOCC2)s1 was read as Mdm2 MdmX PPI -11 and Beta cell apopt -2.
Screening COc1cc(OC)c(C(=O)O/N=C(\N)c2cccc(C)c2)cc1OC returned SKKanGAS inh -6, CSC inhib -2, Mdm2 MdmX PPI 79*, Beta cell apopt -2, T cruzi repl 17, Calb FLC 3, Mdm2 MdmX conf 47* and Full FLuc ctr 100*.
For CC(=O)Oc1c(C)c(C)c2c(c1C)CC[C@@](C)(CCC[C@H](C)CCC[C@H](C)CCCC(C)C)O2 the results were CSC inhib -13, Mdm2 MdmX PPI -16 and Beta cell apopt -8.
`Nc1c2c(nc3ccccc13)N(c1ccccc1)CC2` gave SKKanGAS inh 2, Mdm2 MdmX PPI 8, Beta cell apopt -3, T cruzi repl -3 and Calb FLC 10.
For COC(=O)CNC(c1ccccc1)c1cc(Br)ccc1NC(=O)CNC(=O)OCc1ccccc1 (stereo not drawn) the results were SKKanGAS inh 16, CSC inhib 54, Mdm2 MdmX PPI 18, Beta cell apopt -7, T cruzi repl 9 and Calb FLC -5.
Screening CSc1ccccc1OCc1cc(C(=O)NCCC2=CCCCC2)no1 returned SKKanGAS inh 0, CSC inhib 2, Mdm2 MdmX PPI 52*, Beta cell apopt -7, T cruzi repl 7, Calb FLC -2 and Mdm2 MdmX conf 8.
Cc1ccc(N(CC(=O)N/N=C/c2cccc(Br)c2)S(C)(=O)=O)cc1 was read as SKKanGAS inh -8, CSC inhib -8, Beta cell apopt -5, T cruzi repl 15 and Calb FLC -7.
Screening CCc1ccc(-c2cn(-c3nc(C)cc(C)n3)c(=N)o2)cc1 returned SKKanGAS inh 4, CSC inhib 43, Mdm2 MdmX PPI 53*, Beta cell apopt 13, T cruzi repl 20, Calb FLC -4, Mdm2 MdmX conf 52* and Full FLuc ctr 68*.
COc1ccc(-c2cc3ccccc3oc2=O)cc1NC(=O)c1ccc(Br)o1 was read as SKKanGAS inh 5, CSC inhib -3, Mdm2 MdmX PPI 59*, Beta cell apopt 10, T cruzi repl 8, Calb FLC -1, Mdm2 MdmX conf 39 and Full FLuc ctr 23.
Screening CCn1c(=O)c2c(nc(SCC(=O)NC3CCCC3)n2C)n(C)c1=O returned SKKanGAS inh 0, CSC inhib -9, Mdm2 MdmX PPI -2, Beta cell apopt -1, T cruzi repl -14 and Calb FLC 6.
Screening Clc1cccc(-c2ccc(CNCCCN3CCOCC3)o2)c1 returned SKKanGAS inh -1, CSC inhib 18, Mdm2 MdmX PPI -1, Beta cell apopt 3, T cruzi repl 42 and Calb FLC 2.
COc1cccc(NC(=O)C(=O)N/N=C(\C)CC(=O)Nc2ccc(NC(C)=O)cc2)c1 was read as SKKanGAS inh -1, CSC inhib 2, Mdm2 MdmX PPI -35, Beta cell apopt -2, T cruzi repl 3 and Calb FLC -3.
Cc1noc(C)c1COc1ccc(C(=O)N2CCC(C(N)=O)CC2)cc1 was read as CSC inhib 1, Mdm2 MdmX PPI 23 and Beta cell apopt 0.
`CC(=O)Nc1nnc(-c2ccccn2)o1` gave SKKanGAS inh -2, CSC inhib -7, Mdm2 MdmX PPI -52, Beta cell apopt -3, T cruzi repl -4 and Calb FLC -16.
`COc1cccc(Sc2nc(-c3ccccc3)ncc2S(C)(=O)=O)c1` gave SKKanGAS inh -1, Mdm2 MdmX PPI 62*, T cruzi repl -3, Calb FLC 10 and Mdm2 MdmX conf 36.
`O=C(Nc1nnc(-c2ccc3c(c2)CCCC3)o1)c1ccccc1` gave SKKanGAS inh 94*, CSC inhib 92*, Mdm2 MdmX PPI 57*, Beta cell apopt 7, T cruzi repl 45, Calb FLC 88*, Mdm2 MdmX conf 66* and Full FLuc ctr 47*.
`COCCCNC(=O)c1cc2cc(Br)ccc2oc1=O` gave CSC inhib 1, Mdm2 MdmX PPI 13, Beta cell apopt -1 and Calb FLC -3.
